# Where “and” joins values, the source holds several entries; their conditions need not be identical. Identical values can stand only once.
# Assays:
# Gallus gallus [1] = species: Gallus gallus; test: (§1) Hypocholesterolemic activity in 6-week old male mormocholesterolemic chickens using experiment 4; type: functional
# Summary of the method: (§2)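 Male chickens, 6 weeks old. Test compound mixed at 50 ppm into a corn-soybean control diet; controls get the diet alone. After the feeding period, birds are fasted 36 h and refed 48 h before sacrifice. Serum total, LDL and HDL cholesterol (mg/100 mL) and triglycerides measured; expressed as mean ± SD and percent of control, n = 6–12 per group.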
# Gallus gallus [2] = species: Gallus gallus; test: as §1; type: functional; remark: listed apart in the source
# Summary of the method: (§3)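 Six-week-old male chickens fed corn-soybean control diet with test compound at 50 ppm. Birds fasted 36 h, then refed 48 h before sacrifice. Serum total, LDL and HDL cholesterol and triglycerides measured (mg/100 mL), HDL/total ratio computed. Means ± SD, n = 6–12 per group, also as % of control. Significance p < 0.01 within each study.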
# [3] = biological target: T1, 3-hydroxy-3-methylglutaryl-coenzyme A reductase (Homo sapiens) (UniProt P04035); test: In vitro suppression of HMG-CoA reductase (HMGR) in Hep G2 cells; type: cell-based; design: concentration or dose not given beside the values; conditions: HepG2, concentration not given here
# T1 sequence (whole entry): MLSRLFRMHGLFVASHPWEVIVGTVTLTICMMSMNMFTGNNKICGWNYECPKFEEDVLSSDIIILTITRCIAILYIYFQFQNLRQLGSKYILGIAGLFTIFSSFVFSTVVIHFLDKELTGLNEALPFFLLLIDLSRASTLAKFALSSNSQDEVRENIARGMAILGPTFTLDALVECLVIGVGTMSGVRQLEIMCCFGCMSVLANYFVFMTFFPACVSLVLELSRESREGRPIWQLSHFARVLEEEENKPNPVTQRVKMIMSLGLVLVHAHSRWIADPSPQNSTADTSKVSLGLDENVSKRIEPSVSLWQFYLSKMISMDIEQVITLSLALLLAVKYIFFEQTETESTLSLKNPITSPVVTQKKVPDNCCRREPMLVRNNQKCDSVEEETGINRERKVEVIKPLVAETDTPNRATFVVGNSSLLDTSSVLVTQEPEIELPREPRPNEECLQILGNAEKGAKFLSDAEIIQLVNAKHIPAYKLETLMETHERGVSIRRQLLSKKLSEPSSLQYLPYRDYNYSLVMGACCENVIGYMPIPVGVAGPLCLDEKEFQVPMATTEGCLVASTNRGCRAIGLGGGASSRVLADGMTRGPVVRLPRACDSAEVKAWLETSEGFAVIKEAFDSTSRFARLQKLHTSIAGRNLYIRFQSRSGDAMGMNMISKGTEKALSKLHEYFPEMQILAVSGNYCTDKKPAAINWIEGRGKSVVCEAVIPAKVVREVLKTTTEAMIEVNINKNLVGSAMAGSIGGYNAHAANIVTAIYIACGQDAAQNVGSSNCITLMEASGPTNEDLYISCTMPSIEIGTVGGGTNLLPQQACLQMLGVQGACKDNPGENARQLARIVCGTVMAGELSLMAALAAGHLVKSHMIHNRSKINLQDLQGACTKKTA
# Summary of the method: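 HepG2 cells treated 4 h with compound at 10 μM, DMSO vehicle controls. HMG-CoA reductase activity assayed in microsomal fraction isolated at end of incubation. Mean % suppression vs controls, SD ≤ ±10%, n ≥ 8.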
# HepG2 = test: In vitro inhibition of cholesterol biosynthesis in Hep G2 cells; type: functional, Homo sapiens; design: concentration or dose not given beside the values
# Summary of the method: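 HepG2 human hepatoma cells incubated 4 h with compound at 10 μM, DMSO vehicle controls. Mean % inhibition vs controls, SD ≤ ±10%, n ≥ 8.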
# [4] = LDL oxidation assay as spectrophotometric determination of TBARS; type: functional
# Summary of the method: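 LDL (0.5 mg/mL protein stock) in saline/20 mM HEPES with drug in ethanol, oxidised by CuSO4 (4 × 10⁻⁴ M stock), 37 °C, 5 h, in duplicate. Stopped with EDTA; TCA/TBA added, boiled 30 min, A535 read. Malonaldehyde equivalents from tetramethoxypropane standard curve. IC50 = concentration inhibiting 50% TBARS vs ethanol controls.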
# Gallus gallus [5] = species: Gallus gallus; test: Ratio of HDL/total cholesterol value; type: functional; summary of the method: as §3
# Gallus gallus [6] = species: Gallus gallus; test: (§4) Hypocholesterolemic activity in 6-week old male mormocholesterolemic chickens using experiment 3; type: functional; summary of the method: as §2
# Gallus gallus [7] = species: Gallus gallus; test: as §4; type: functional; summary of the method: as §3; remark: listed apart in the source
# [8] = Compound oxidation potential using cyclic voltametry; type: ADME
# Gallus gallus [9] = species: Gallus gallus; test: Hypocholesterolemic activity in 6-week old male mormocholesterolemic chickens using experiment 2; type: functional; summary of the method: as §3
IC50 [4] [µM],Potential [8],Compound,Inhibition (HepG2) [%],Ratio (Gallus gallus [5]),further results
–,–,CC(C)=CCC/C(C)=C/CC/C(C)=C/CC/C(C)=C/CCC1(C)CCc2cc(O)c(C)c(C)c2O1 (centres undefined),0,–,–
–,–,CC(C)=CCC/C(C)=C/CC/C(C)=C/CCC1CCc2cc(O)ccc2C1 (centres undefined),40,0.62,LDL cholesterol (Gallus gallus [6]): 57 mg 100ml-1; HDL cholesterol (Gallus gallus [7]): 94 mg 100ml-1; Total cholesterol (Gallus gallus [7]): 152 mg 100ml-1; Triglycerides (Gallus gallus [7]): 76 mg 100ml-1
–,–,CC(C)=CCC/C(C)=C/CC/C(C)=C/CCC1(C)CCc2cc(F)ccc2O1 (centres undefined),35,–,–
–,–,CC(C)=CCC/C(C)=C/CC/C(C)=C/CCC1CCc2cc(O)c(C)c(C)c2O1 (centres undefined),62,0.52 and 0.54,LDL cholesterol (Gallus gallus [6]): 85 mg 100ml-1; LDL cholesterol (Gallus gallus [1]): 76 mg 100ml-1; HDL cholesterol (Gallus gallus [2]): 97 mg 100ml-1; Total cholesterol (Gallus gallus [2]): 178 mg 100ml-1; Triglycerides (Gallus gallus [2]): 83 mg 100ml-1; HDL cholesterol (Gallus gallus [7]): 102 mg 100ml-1; Total cholesterol (Gallus gallus [7]): 197 mg 100ml-1; Triglycerides (Gallus gallus [7]): 86 mg 100ml-1; inhibition [3]: 67%
–,–,CCCCC/C=C\C/C=C\CCCCCCCC1(C)CCc2cc(O)c(C)c(C)c2O1 (centres undefined),18,–,–
7,1.05,CC(C)=CCC/C(C)=C/CC/C(C)=C/CCC1(C)CCc2c(C)c(O)cc(C)c2O1 (centres undefined),43,–,inhibition [3]: 21%
4,–,CC(C)=CCC/C(C)=C/CCC1(C)CCc2c(O)cc(N3CCCC3)cc2O1 (centres undefined),54,–,–
10,–,CC(C)=CCC/C(C)=C/CC/C(C)=C/CCC1(C)CCc2cc(O)c(C(C)(C)C)cc2O1 (centres undefined),38,–,–
–,1.24,CC(C)=CCC/C(C)=C/CC/C(C)=C/CCC1(C)CCc2cccc(O)c2O1 (centres undefined),46,–,–
–,–,CCCCCCCC/C=C/CCCCCCCC1(C)CCc2cc(O)c(C)c(C)c2O1 (centres undefined),10,–,–
> 10,1.44,CC(C)=CCC/C(C)=C/CC/C(C)=C/CCC1(C)CCc2ccc(O)cc2O1 (centres undefined),58,–,–
–,1.26,CC(C)=CCC/C(C)=C/CC/C(C)=C/CCC1(C)CCc2ccc(O)c(O)c2O1 (centres undefined),27,–,–
0.6,1.05,CC(C)=CCC/C(C)=C/CC/C(C)=C/CCC1(C)CCc2cc(O)ccc2O1 (centres undefined),62,0.61,Triglycerides (Gallus gallus [9]): 80 mg 100ml-1; inhibition [3]: 53%
–,–,CCCCCCCCCCCCCC1(C)CCc2cc(O)c(C)c(C)c2O1 (centres undefined),16,–,–
–,–,CCCCC/C=C\C/C=C\C/C=C\CCCCC1(C)CCc2cc(O)c(C)c(C)c2O1 (centres undefined),22,–,–
–,–,CC(C)=CCC/C(C)=C/CC/C(C)=C/CCC1(C)CCc2cc(O)cc(Br)c2O1 (centres undefined),62,0.67,LDL cholesterol (Gallus gallus [6]): 45 mg 100ml-1; HDL cholesterol (Gallus gallus [7]): 93 mg 100ml-1; Total cholesterol (Gallus gallus [7]): 139 mg 100ml-1; Triglycerides (Gallus gallus [7]): 87 mg 100ml-1

Compound,IC50 [4] [µM],Potential [8],Inhibition (HepG2) [%],Ratio (Gallus gallus [5]),further results
CC(C)=CCC/C(C)=C\CCC1(C)CCc2cc(O)ccc2O1 (centres undefined),2,–,55,0.66,LDL cholesterol (Gallus gallus [1]): 39 mg 100ml-1; HDL cholesterol (Gallus gallus [2]): 94 mg 100ml-1; Total cholesterol (Gallus gallus [2]): 142 mg 100ml-1; Triglycerides (Gallus gallus [2]): 67 mg 100ml-1; inhibition [3]: 39%
CC(C)=CCC/C(C)=C/CC/C(C)=C/CCC1(C)CCc2cc(O)c3ccccc3c2O1 (centres undefined),–,0.8,57,0.61,LDL cholesterol (Gallus gallus [6]): 61 mg 100ml-1; HDL cholesterol (Gallus gallus [7]): 97 mg 100ml-1; Total cholesterol (Gallus gallus [7]): 160 mg 100ml-1; Triglycerides (Gallus gallus [7]): 81 mg 100ml-1; inhibition [3]: 57%
CC(C)=CCCC1(C)CCc2cc(O)ccc2O1 (centres undefined),2,1.2,35,0.71,LDL cholesterol (Gallus gallus [1]): 32 mg 100ml-1; HDL cholesterol (Gallus gallus [2]): 93 mg 100ml-1; Total cholesterol (Gallus gallus [2]): 131 mg 100ml-1; Triglycerides (Gallus gallus [2]): 73 mg 100ml-1
